Values belong to the compound of their own block, whether it stands above or below them. Calls of active or inactive are those of the source. The calls are words filed in the database; no cut-off is given here.
Legend:
Cytochrome P450 26A1 = biological target: T1, Cytochrome P450 26A1 (Homo sapiens, UniProt O43174); experiment: Inhibition of CYP26A1 in human MCF7 cell microsomes using [3H]ATRA after 1 hr by scintillation counting; design: species or system Microsome
T1 sequence (O43174 whole entry): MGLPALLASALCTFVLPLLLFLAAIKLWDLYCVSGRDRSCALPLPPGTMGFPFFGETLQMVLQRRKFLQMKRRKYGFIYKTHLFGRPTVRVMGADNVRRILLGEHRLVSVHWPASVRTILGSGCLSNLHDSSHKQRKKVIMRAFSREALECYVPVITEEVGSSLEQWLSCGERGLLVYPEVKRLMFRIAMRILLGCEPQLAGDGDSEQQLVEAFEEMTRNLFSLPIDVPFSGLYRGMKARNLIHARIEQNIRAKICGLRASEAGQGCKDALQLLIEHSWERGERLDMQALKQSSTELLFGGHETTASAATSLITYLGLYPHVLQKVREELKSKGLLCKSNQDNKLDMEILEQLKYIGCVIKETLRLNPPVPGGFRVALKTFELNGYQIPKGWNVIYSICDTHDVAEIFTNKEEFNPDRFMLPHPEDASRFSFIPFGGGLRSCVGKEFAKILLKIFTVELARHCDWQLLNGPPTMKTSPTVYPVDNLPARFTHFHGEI
How it was run: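 Cell-free assay on MCF7 CYP26A1 microsomes with [11,12-3H]all-trans-retinoic acid as substrate. IC50 taken from the best fit of a four-point dose-response curve.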

SH-SY5Y [1] = experiment: Induction of CYP26A1 mRNA expression in human SH-SY5Y cells at 1 uM after 72 hrs by RT-PCR analysis in presence of 0.1 uM of all-trans retinoic acid; format: functional
How it was run: (§1)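 SH-SY5Y cells exposed 72 h to test agent at 1 μM alone or with 0.1 μM ATRA. Total RNA extracted, reverse transcribed, and quantified by real-time PCR with TaqMan probes for CYP26A1 and β-actin. CYP26A1 was normalized to β-actin and reported as fold increase over cells given ATRA alone.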

CYP1A2 = biological target: T2, CYP1A2 (Homo sapiens, UniProt P05177); experiment: Inhibition of CYP1A2 in human liver microsomes at 0.4 uM; format: ADME, Microsome
T2 sequence (P05177 whole entry): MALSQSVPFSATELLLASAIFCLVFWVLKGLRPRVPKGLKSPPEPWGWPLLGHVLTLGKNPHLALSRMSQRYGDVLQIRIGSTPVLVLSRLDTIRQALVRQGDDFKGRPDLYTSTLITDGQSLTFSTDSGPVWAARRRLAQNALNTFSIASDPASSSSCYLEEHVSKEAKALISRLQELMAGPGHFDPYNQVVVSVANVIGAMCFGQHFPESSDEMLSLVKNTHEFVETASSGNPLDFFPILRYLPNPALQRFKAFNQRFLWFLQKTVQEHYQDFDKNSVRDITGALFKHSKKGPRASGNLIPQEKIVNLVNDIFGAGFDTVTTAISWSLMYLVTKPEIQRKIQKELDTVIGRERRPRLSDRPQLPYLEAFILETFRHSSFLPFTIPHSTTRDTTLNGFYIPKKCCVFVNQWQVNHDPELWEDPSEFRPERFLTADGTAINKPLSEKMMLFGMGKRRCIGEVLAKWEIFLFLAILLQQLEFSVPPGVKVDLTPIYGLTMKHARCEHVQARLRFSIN

CYP3A4 = CYP3A4 (Homo sapiens, UniProt P08684); experiment: Inhibition of CYP3A4 in human liver microsomes at 0.4 uM; format: ADME, Microsome
CYP2C9 = CYP2C9 (Homo sapiens, UniProt P11712); experiment: Inhibition of CYP2C9 in human liver microsomes at 0.4 uM; format: ADME, Microsome
CYP2C19 = CYP2C19 (Homo sapiens, UniProt P33261); experiment: Inhibition of CYP2C19 in human liver microsomes at 0.4 uM; format: ADME, Microsome
CYP2D6 = CYP2D6 (Homo sapiens, UniProt P10635); experiment: Inhibition of CYP2D6 in human liver microsomes at 0.4 uM; format: ADME, Microsome
Cytochrome P450 1A2 = biological target: T3, Cytochrome P450 1A2 (Homo sapiens, UniProt P05177); experiment: Inhibition of CYP1A2 in human liver microsomes; format: ADME, Microsome
T3 sequence (P05177 whole entry): T2 sequence (P05177 whole entry)

Cytochrome P450 2C9 = Cytochrome P450 2C9 (Homo sapiens, UniProt P11712); experiment: Inhibition of CYP2C9 in human liver microsomes; format: ADME, Microsome
Cytochrome P450 2D6 = Cytochrome P450 2D6 (Homo sapiens, UniProt P10635); experiment: Inhibition of CYP2D6 in human liver microsomes; format: ADME, Microsome
Salmonella typhimurium [2] = experiment: Mutagenic activity in Salmonella Typhimurium TA98 by Ames test in presence of S9 mixture; format: toxicity, organism-based; conditions: salmonella enterica subsp. enterica serovar typhimurium
How it was run: (§2)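 Ames screen with Salmonella typhimurium strains TA98 and TA100, run with and without S-9 mix.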

Salmonella typhimurium [3] = experiment: Mutagenic activity in Salmonella Typhimurium TA100 by Ames test in presence of S9 mixture; format: toxicity, organism-based; conditions: salmonella enterica subsp. enterica serovar typhimurium; how it was run: as §2
[4] = Half life in human liver microsomes; format: ADME, Microsome
SH-SY5Y [5] = experiment: Induction of CYP26A1 mRNA expression in human SH-SY5Y cells at 1 uM after 72 hrs by RT-PCR analysis; format: functional, cell-based; how it was run: as §1

Chain of CYP2D6 (P10635 whole entry): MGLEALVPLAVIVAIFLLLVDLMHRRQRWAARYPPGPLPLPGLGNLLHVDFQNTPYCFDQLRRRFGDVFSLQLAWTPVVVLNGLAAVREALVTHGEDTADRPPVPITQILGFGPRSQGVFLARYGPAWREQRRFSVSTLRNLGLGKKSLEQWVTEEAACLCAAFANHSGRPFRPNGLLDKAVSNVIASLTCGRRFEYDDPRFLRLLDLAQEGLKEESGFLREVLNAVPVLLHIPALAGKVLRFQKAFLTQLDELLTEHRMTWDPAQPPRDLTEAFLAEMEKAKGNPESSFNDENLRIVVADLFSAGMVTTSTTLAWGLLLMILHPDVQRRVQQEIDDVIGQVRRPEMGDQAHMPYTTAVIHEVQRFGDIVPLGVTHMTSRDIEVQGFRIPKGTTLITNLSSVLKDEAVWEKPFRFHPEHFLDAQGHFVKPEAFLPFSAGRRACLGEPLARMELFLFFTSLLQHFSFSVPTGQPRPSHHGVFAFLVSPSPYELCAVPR
Chain of CYP3A4 (P08684 whole entry): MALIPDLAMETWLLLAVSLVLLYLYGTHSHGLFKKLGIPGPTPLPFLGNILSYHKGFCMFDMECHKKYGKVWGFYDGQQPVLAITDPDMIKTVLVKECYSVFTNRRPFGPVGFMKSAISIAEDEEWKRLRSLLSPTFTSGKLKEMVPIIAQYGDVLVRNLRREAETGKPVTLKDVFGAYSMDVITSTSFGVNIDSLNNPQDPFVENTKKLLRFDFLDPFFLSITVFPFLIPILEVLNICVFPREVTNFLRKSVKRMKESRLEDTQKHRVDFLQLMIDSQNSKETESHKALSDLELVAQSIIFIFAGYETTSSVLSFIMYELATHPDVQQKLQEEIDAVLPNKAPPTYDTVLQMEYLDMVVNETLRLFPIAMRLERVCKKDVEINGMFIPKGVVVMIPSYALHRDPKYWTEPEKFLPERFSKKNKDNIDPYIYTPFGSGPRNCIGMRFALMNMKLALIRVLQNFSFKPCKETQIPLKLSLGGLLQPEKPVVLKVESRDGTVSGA
Chain of CYP2C19 (P33261 whole entry): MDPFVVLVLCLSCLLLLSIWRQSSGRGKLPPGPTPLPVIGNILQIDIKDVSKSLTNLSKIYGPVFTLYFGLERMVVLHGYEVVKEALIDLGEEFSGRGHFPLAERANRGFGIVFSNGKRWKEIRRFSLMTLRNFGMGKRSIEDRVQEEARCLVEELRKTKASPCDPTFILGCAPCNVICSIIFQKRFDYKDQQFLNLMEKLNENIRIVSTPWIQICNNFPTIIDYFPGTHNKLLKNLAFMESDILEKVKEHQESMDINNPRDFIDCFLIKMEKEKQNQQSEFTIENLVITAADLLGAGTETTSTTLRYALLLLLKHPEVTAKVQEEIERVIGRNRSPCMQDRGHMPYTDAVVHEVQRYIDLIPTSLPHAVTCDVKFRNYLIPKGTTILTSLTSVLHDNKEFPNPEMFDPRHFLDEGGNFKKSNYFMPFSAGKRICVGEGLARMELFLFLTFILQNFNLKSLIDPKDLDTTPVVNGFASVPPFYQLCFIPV
Chain of CYP2C9 (P11712 whole entry): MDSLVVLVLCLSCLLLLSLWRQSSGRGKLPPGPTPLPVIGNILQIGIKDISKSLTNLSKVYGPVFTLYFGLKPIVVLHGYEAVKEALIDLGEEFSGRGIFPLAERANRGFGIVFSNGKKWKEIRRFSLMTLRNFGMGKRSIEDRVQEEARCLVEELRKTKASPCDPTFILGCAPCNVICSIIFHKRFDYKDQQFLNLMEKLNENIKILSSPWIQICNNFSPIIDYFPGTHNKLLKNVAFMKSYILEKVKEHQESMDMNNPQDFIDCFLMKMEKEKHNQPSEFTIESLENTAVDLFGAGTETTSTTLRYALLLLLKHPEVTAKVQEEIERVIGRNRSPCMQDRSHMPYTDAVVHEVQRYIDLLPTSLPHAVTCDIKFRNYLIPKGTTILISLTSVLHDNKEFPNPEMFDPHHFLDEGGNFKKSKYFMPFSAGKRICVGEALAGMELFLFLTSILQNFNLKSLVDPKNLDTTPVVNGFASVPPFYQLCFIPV
Chain of Cytochrome P450 2D6 (P10635 whole entry): as the sequence (P10635 whole entry) above
Chain of Cytochrome P450 2C9 (P11712 whole entry): as the sequence (P11712 whole entry) above

IC50 (Cytochrome P450 26A1): 0.003 µM | inhibition at 0.4 µM (CYP1A2): 21% | inhibition at 0.4 µM (CYP3A4): 60% | inhibition at 0.4 µM (CYP2C9): 41% | inhibition at 0.4 µM (CYP2C19): 11% | inhibition at 0.4 µM (CYP2D6): 25% | IC50 (Cytochrome P450 1A2): 1.2 µM | IC50 (Cytochrome P450 2C9): 1.5 µM | IC50 (Cytochrome P450 2D6): 0.6 µM | half-life [4]: 5 h
Compound: COC(=O)C(C)(C)C(c1ccc(Nc2ccc3ccccc3c2)cc1)n1ccnc1 (stereo not drawn)
fold change (FC) (SH-SY5Y [1]): 5.8 | Activity (Salmonella typhimurium [2]): Non-toxic | Activity (Salmonella typhimurium [3]): Non-toxic

IC50 (Cytochrome P450 26A1): > 1 µM
Compound: COC(=O)C(C)(C)C(c1ccc(Oc2ccc3ccccc3c2)cc1)n1ccnc1 (stereo not drawn)

IC50 (Cytochrome P450 26A1): 0.01 µM
Compound: COC(=O)C(C)(C)C(c1ccc(Nc2ccccc2)cc1)n1ccnc1 (stereo not drawn)
Activity (SH-SY5Y [1]): Active

IC50 (Cytochrome P450 26A1): 0.01 µM | IC50 (Cytochrome P450 1A2): 8.3 µM | IC50 (Cytochrome P450 2C9): 5.9 µM | IC50 (Cytochrome P450 2D6): 3.9 µM
Compound: C[C@H]([C@@H](c1ccc(Nc2nc3ccccc3s2)cc1)n1ccnc1)N(C)C
Activity (SH-SY5Y [5]): inactive | fold change (FC) (SH-SY5Y [1]): 4.7

IC50 (Cytochrome P450 26A1): 0.25 µM
Compound: COC(=O)C(C)(C)C(c1ccc(Nc2ccc(-c3ccccc3)cc2)cc1)n1ccnc1 (stereo not drawn)

IC50 (Cytochrome P450 26A1): 0.14 µM
Compound: COC(=O)[C@@H](C)[C@H](c1ccc(Nc2ccc3ccccc3c2)cc1)n1ccnc1 (relative stereo)

IC50 (Cytochrome P450 26A1): 0.003 µM
Compound: COC(=O)C(C)(C)C(c1ccc(Nc2ccc3cc(O)ccc3c2)cc1)n1ccnc1 (stereo not drawn)
Activity (SH-SY5Y [1]): Active

IC50 (Cytochrome P450 26A1): 0.01 µM | inhibition at 0.4 µM (CYP1A2): 31% | inhibition at 0.4 µM (CYP3A4): 84% | inhibition at 0.4 µM (CYP2C9): 45% | inhibition at 0.4 µM (CYP2C19): 13% | inhibition at 0.4 µM (CYP2D6): 55%
Compound: COC(=O)C(C)(C)C(c1ccc(Nc2nc3ccccc3o2)cc1)n1ccnc1 (stereo not drawn)
Activity (SH-SY5Y [1]): Active

IC50 (Cytochrome P450 26A1): 0.04 µM
Compound: COC(=O)[C@@H](C)[C@H](c1ccc(Nc2ccccc2)cc1)n1ccnc1 (relative stereo)
Activity (SH-SY5Y [1]): Active

More lines, now with the values behind:

Compound: COC(=O)[C@H](C)[C@H](c1ccc(Nc2ccccc2)cc1)n1ccnc1 (relative stereo)
IC50 (Cytochrome P450 26A1): 0.026 µM

Compound: COC(=O)C(C)(C)C(c1ccc(Nc2cccc3ccccc23)cc1)n1ccnc1 (stereo not drawn)
IC50 (Cytochrome P450 26A1): 0.006 µM | Activity (SH-SY5Y [1]): Active | inhibition at 0.4 µM (CYP1A2): 15% | inhibition at 0.4 µM (CYP3A4): 75% | inhibition at 0.4 µM (CYP2C9): 48% | inhibition at 0.4 µM (CYP2C19): 49% | inhibition at 0.4 µM (CYP2D6): 53%

Compound: COC(=O)C(C)(C)C(c1ccc(Cc2ccc3ccccc3c2)cc1)n1ccnc1 (stereo not drawn)
IC50 (Cytochrome P450 26A1): > 1 µM

Compound: COC(=O)C(C)(C)C(c1ccc(Nc2ccc3c(c2)OCO3)cc1)n1ccnc1 (stereo not drawn)
IC50 (Cytochrome P450 26A1): 0.008 µM | Activity (SH-SY5Y [1]): Active

Compound: COC(=O)[C@H](C)[C@H](c1ccc(Nc2ccc3ccccc3c2)cc1)n1ccnc1 (relative stereo)
IC50 (Cytochrome P450 26A1): 0.05 µM | Activity (SH-SY5Y [1]): Active

Compound: CCOc1ccc2ccccc2c1Nc1ccc(C(n2ccnc2)C(C)(C)C(=O)OC)cc1 (stereo not drawn)
IC50 (Cytochrome P450 26A1): 0.125 µM

Compound: Clc1cccc(C(c2ccc3[nH]cnc3c2)n2ccnc2)c1 (stereo not drawn) [LIAROZOLE]
Activity (SH-SY5Y [5]): inactive | fold change (FC) (SH-SY5Y [1]): 2.3

Compound: COC(=O)C(C)(C)C(c1ccc(Nc2nc3ccccc3s2)cc1)n1ccnc1 (stereo not drawn)
IC50 (Cytochrome P450 26A1): 0.1 µM | inhibition at 0.4 µM (CYP1A2): 38% | inhibition at 0.4 µM (CYP3A4): 46% | inhibition at 0.4 µM (CYP2C9): 87% | inhibition at 0.4 µM (CYP2C19): 91% | inhibition at 0.4 µM (CYP2D6): 11%

Compound: COC(=O)C(C)(C)C(c1ccc(Nc2ccc3cc(OC)ccc3c2)cc1)n1ccnc1 (stereo not drawn)
IC50 (Cytochrome P450 26A1): 0.008 µM

Source: ChEMBL document CHEMBL1764976, “Small molecule inhibitors of retinoic acid 4-hydroxylase (CYP26): synthesis and biological evaluation of imidazole methyl 3-(4-(aryl-2-ylamino)phenyl)propanoates” (J Med Chem, 2011)
